Measured values from different studies.
Compare with care: the assays were run in different laboratories.
Target: Serine/threonine-protein kinase D1 (PRKD1, Homo sapiens, UniProt Q15139)
One construct used (Q15139 1-912): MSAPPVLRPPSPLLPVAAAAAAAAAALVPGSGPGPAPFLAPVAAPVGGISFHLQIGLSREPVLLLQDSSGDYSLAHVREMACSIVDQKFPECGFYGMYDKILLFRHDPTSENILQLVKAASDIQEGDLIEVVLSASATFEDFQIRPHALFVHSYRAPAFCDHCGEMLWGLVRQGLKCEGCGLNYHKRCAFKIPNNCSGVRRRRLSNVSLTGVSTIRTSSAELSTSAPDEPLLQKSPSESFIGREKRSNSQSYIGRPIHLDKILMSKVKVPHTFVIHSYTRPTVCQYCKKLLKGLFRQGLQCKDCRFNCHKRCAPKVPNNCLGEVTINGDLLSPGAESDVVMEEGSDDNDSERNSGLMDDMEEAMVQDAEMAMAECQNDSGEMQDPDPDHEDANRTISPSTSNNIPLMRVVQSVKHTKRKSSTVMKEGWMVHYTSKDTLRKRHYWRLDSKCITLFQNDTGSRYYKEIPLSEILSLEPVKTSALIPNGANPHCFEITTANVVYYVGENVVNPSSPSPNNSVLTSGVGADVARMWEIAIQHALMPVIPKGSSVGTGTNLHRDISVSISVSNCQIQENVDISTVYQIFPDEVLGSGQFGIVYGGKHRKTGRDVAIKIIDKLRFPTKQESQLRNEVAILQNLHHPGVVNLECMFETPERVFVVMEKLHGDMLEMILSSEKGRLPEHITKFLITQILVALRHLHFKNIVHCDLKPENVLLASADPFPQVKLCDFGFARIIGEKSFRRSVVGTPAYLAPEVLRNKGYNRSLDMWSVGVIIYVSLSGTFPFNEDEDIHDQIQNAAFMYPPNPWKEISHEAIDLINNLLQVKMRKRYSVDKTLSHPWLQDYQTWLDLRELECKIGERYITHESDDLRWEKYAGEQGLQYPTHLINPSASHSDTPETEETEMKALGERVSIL

Compound | read-out | technique | tested at | remaining binding [%]
O=C(NCCCN1CCOCC1)c1ccc(Nc2nccc(-c3cc4ccccc4s3)n2)cc1 | binding | competition with immobilised ligand | 1 µM | 47
CS(=O)(=O)N1CCCC(NC(=O)[C@H](CCC2CCCCC2)NC(=O)c2ccc(CNC(=O)c3cnc4ccccn34)cc2)C1 (some centres unmarked) | cell-free assay | competition with immobilised ligand | 0.1 µM | 93
COc1cnc(Nc2cccc(S(N)(=O)=O)c2)nc1N1CCN(c2ccccc2)CC1 | binding | competition with immobilised ligand | 1 µM | 100
N[C@@H]1CCN(c2nccc(-c3cnn4ncccc34)n2)C1 | binding | – | 1 µM | 99
O=C(NCCCN1CCOCC1)c1ccc(Nc2ncc(Cl)c(-c3ccc(Cl)s3)n2)cc1 | binding | competition with immobilised ligand | 1 µM | 30
O=C1NC(c2ccccn2)Sc2ccccc21 (centres unmarked) | cell-free assay | competition with immobilised ligand | 1 µM | 100
COc1ccnn2ncc(-c3ccnc(N(C)C)n3)c12 | binding | – | 1 µM | 100
Nc1ncc2c(n1)-c1c([nH]c3ccc(C#CC4CC4)cc13)CCCC2 | binding | competition with immobilised ligand | 1 µM | 100
C=CC(=O)N1CCC(C(=O)NCC(=O)N2CCN(c3nc(-c4cnc(N)nc4C(F)F)nc(N4CCOCC4)n3)CC2)CC1 | binding | competition with immobilised ligand | 1 µM | 90
CC1=C(C#N)C(c2ccc3c(c2)c(NC(=O)c2ccccc2C)nn3C)C(C#N)=C(C)N1 | cell-free assay | competition with immobilised ligand | 1 µM | 92
CN(C)c1nccc(-c2cnc3ncccn23)n1 | binding | – | 1 µM | 61
CC(=O)c1c(NS(C)(=O)=O)c2cc(-c3ccc(Cl)cc3)c(-c3ccc(Cl)cc3Cl)nc2n(C)c1=O | cell-free assay | competition with immobilised ligand | 1 µM | 100
COc1cnc(Nc2cccc(S(N)(=O)=O)c2)nc1N1CCN(c2ccccc2)C(=O)C1 | binding | competition with immobilised ligand | 1 µM | 100
C[C@@H]1CCN(c2nccc(-c3cnn4ncccc34)n2)C1 | binding | – | 1 µM | 100
CN([C@@H]1CCc2c(CC(=O)O)c3cc(S(C)(=O)=O)ccc3n2C1)S(=O)(=O)c1ccc(F)cc1 | cell-free assay | competition with immobilised ligand | 1 µM | 75
CN(c1nccc(-c2cnn3ncccc23)n1)C1CC1 | binding | – | 1 µM | 100
CO[C@@H](C)c1c(Nc2ccc([C@H](N(C)C(=O)C3CCS(=O)(=O)CC3)C(F)(F)F)cc2)cnc2cc(Cl)nn12 | cell-free assay | competition with immobilised ligand | 1 µM | 100
O=C(Nc1c[nH]nc1C(=O)NC1CCNCC1)c1cc(F)cc(F)c1 | binding | competition with immobilised ligand | 1 µM | 94
CC1CCCN1c1nccc(-c2cnn3ncccc23)n1 (centres unmarked) | binding | – | 1 µM | 100
O=C(c1ccc(Nc2ncc(Cl)c(-c3cc4ccccc4s3)n2)cc1)N1CCC(N2CCCC2)CC1 | binding | competition with immobilised ligand | 1 µM | 28
